The text below walks through data of PubChem BioAssay.

The other results are listed elsewhere or left out. Active and inactive are the calls of the source.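 The calls were made as follows, unless noted: active = mean activation across triplicate tests above the threshold derived from the earlier primary screen (cut at about 5.5% in these data); inactive = the rest.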

Oxysterols receptor LXR-beta (Homo sapiens), sequence (P55055 whole entry, looked up, the tested form may be a part): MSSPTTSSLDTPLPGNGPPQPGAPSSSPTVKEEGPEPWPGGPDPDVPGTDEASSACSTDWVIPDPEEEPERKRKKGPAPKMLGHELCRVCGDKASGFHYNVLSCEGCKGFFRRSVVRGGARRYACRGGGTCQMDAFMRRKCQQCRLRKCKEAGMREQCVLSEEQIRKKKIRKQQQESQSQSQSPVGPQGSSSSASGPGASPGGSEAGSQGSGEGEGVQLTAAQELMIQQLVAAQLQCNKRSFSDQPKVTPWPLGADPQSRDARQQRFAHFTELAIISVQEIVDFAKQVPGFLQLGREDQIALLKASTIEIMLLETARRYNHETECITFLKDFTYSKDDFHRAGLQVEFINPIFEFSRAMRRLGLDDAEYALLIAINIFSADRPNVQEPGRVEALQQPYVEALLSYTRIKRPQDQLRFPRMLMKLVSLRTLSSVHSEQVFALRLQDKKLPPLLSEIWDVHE

For one experiment, the target named is Oxysterols receptor LXR-beta (Homo sapiens) (UniProt P55055). The experiment in a line: LXR agonists, Gal4 luciferase reporter, confirmation, counter-screen for hcDAF-12 agonist project, cell-based, luminescence, HEK293, H. contortus campaign (AID 743027;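 active = mean percent activation of the reporter above a cutoff set as the average over tested compounds plus their standard deviation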). The conditions noted are these: HEK293 Gal4-LXR tk-luc reporter, 24 h, at 6.8 µM, active compounds read high, normalized: DMSO 0%, positive control 100%. The gist of the method: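 Assay system: HEK293 Gal4-LXR luciferase reporter cells | Measure: % activation relative to DMSO and positive-control wells | Benchmarks: DMSO-only wells as low, positive-control wells as high | Timing: 24 h compound exposure at 37 °C, 5% CO2 | Detection: Luciferase luminescence read with One-Glo reagent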
As to `CCS(=O)(=O)c1cc([N+](=O)[O-])c(Sc2ccccc2N)s1`, the activation is 0.38% (inactive).
On the same count and under the same terms, the value for `Clc1cccc(-c2nc3nc4ccccc4nc3n2Cc2ccco2)c1` was 0.26% (inactive).
Same read-out and setting: the value for `CN1CCc2ccccc2C1Cc1ccccc1NC(=O)c1sc2ccccc2c1Cl` (stereo unspecified) was -0.05% (inactive); that for `NS(=O)(=O)c1ccc2nc(NC(=O)CS(=O)(=O)c3ccc(F)cc3)sc2c1` was -0.28% (inactive); that for `COc1ccc(CNC(=O)c2ccc3oc(C(C)C)nc3c2)cc1` was 0.72% (inactive).
Same read-out and setting: the value for `CC(C#N)OC(=O)c1cccnc1SCC(=O)Nc1ccc2c(c1)OCO2` (stereo unspecified) was 0.05% (inactive).
Take `c1ccc2sc(NN=C3CCCC3)nc2c1`: the activation was 1.38% (inactive).
On the same count and under the same terms, the value for `Cc1ccc(OCc2nc3ccccc3n2C)cc1` was 1.32% (inactive).
For the compound `CN(CC(=O)Nc1cccc(F)c1)C(=O)C1CC(=O)N(CCc2ccccc2)C1` (stereo unspecified), the activation is -0.05% (inactive).
Still for that read-out and setting: the value for `CCn1cc(CN2CCN(CC(C)(C)C)C(CCO)C2)c2ccccc21` (stereo unspecified) was -0.12% (inactive); that for `O=C(c1cc(-c2ccccc2O)on1)N1CCCC1` was 0.82% (inactive).
Still for that read-out and setting: next, `NNc1nc2c(Cl)cccc2s1`: -0.01% (inactive); `CC(C)C(=O)Nc1ccc2c(c1)oc1ccccc12`: 0.52% (inactive).

The subject of a further experiment is Nuclear hormone receptor DAF-12 (Haemonchus contortus). The experiment can be described thus: H. contortus DAF-12 receptor agonists, confirmation, cell-based, luminescence, HEK293, lit1-tk-luc, triplicate (AID 743032).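 Also: 0% = DMSO only wells and 100% = 3 µM Δ7-dafachronic acid.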 The conditions noted are these: HEK293 hcDAF-12 lit1-tk-luc reporter, at 6.8 µM, active compounds read high, % of Δ7-dafachronic acid response.
`CCS(=O)(=O)c1cc([N+](=O)[O-])c(Sc2ccccc2N)s1`: the activation is 7.39% (active).
As for `Clc1cccc(-c2nc3nc4ccccc4nc3n2Cc2ccco2)c1`, the activation was 5.41% (inactive).
The same measure, in the same setting: the value for `CN1CCc2ccccc2C1Cc1ccccc1NC(=O)c1sc2ccccc2c1Cl` (stereo unspecified) was 1.76% (inactive).
On the same count and under the same terms, the value for `NS(=O)(=O)c1ccc2nc(NC(=O)CS(=O)(=O)c3ccc(F)cc3)sc2c1` was 3.34% (inactive); that for `COc1ccc(CNC(=O)c2ccc3oc(C(C)C)nc3c2)cc1` was 2.54% (inactive); that for `CC(C#N)OC(=O)c1cccnc1SCC(=O)Nc1ccc2c(c1)OCO2` (stereo unspecified) was 5.55% (inactive).
The same measure, in the same setting: the value for `c1ccc2sc(NN=C3CCCC3)nc2c1` was 6.89% (active).
As to `Cc1ccc(OCc2nc3ccccc3n2C)cc1`, the activation was 5.18% (inactive).
Still for that read-out and setting: next, `CN(CC(=O)Nc1cccc(F)c1)C(=O)C1CC(=O)N(CCc2ccccc2)C1` (stereo unspecified): 4.2% (inactive); `CCn1cc(CN2CCN(CC(C)(C)C)C(CCO)C2)c2ccccc21` (stereo unspecified): 3.73% (inactive).
On the same count and under the same terms, next, `O=C(c1cc(-c2ccccc2O)on1)N1CCCC1`: 6.57% (active).
The same measure, in the same setting: the value for `NNc1nc2c(Cl)cccc2s1` was 1.23% (inactive); that for `CC(C)C(=O)Nc1ccc2c(c1)oc1ccccc12` was 5.43% (inactive).
